Screening data (PubChem)
Rows were chosen to be rich in hits. Some 2.3% of all compounds tested hit in one or more screens of this group.
TRPC4 agonist: activators of mouse TRPC4 channel, primary screen, Fluo4 calcium, HEK293 TRPC4beta/mu-opioid cells; actives 0.49% (n = 310,000); Fluo4 calcium fluorescence; hits give high values; AID 2237, 2010; B-score at 10 µM; Short transient receptor potential channel 4 (Mus musculus), Q9QUQ5;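 active = B-score above 5 SD of library B-scores, and initial fluorescence ratio not above library mean plus 5 SD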;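 note: positive B-score marks a calcium rise read as TRPC4 activation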
Target sequence (Q9QUQ5 whole entry, looked up): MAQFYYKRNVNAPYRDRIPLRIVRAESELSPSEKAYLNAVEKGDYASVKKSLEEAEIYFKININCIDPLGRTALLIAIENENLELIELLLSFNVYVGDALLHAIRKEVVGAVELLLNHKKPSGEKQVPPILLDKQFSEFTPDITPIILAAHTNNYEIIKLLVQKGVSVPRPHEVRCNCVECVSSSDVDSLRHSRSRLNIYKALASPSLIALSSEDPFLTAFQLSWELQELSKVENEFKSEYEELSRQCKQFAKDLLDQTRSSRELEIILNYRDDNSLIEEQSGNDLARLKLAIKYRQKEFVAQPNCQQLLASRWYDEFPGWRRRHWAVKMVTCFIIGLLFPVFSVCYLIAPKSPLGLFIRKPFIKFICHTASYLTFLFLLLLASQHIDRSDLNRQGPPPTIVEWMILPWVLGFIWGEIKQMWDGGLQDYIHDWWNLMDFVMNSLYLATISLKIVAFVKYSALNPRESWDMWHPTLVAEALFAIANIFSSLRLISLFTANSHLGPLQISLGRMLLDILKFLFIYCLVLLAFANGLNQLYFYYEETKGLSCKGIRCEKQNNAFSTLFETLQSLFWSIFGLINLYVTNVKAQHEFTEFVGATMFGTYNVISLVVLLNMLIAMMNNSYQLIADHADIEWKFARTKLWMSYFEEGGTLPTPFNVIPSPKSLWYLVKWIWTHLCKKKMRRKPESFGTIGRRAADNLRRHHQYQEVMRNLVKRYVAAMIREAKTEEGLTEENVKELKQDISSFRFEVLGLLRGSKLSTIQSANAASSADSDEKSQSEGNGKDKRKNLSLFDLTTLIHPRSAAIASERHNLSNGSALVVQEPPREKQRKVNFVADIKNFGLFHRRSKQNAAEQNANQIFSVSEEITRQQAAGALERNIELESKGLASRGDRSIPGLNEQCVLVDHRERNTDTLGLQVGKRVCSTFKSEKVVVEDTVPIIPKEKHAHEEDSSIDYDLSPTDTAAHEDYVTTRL
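Technique: kinetic Fluo4 calcium fluorescence; Test system: TRPC4beta and mu-opioid receptor HEK293 stable cells; Measure: B-scored integrated calcium fluorescence ratio; Benchmarks: low control buffer alone, high control maximal DAMGO; Schedule: 45 min room-temperature Fluo4 loading, 110 s read.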
TRPC4 PAM: positive allosteric modulators of TRPC4, primary screen, cell-based, mouse TRPC4beta, HEK293 mu-opioid, Fluo-4 calcium; B-score at 10 µM; DAMGO EC20, Fluo-4 Ca2+ flux; hits give high values; actives 0.42% (n = 310,000);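 active = B-score of calcium response area above 5 SD of library B-scores, with initial fluorescence ratio within 5 SD of library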;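 note: B-score of integrated fluorescence ratio over time as area under calcium response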
TRPC4 block: inhibitors of mouse TRPC4 channel, primary screen, Fluo4 calcium, HEK293 TRPC4beta/mu-opioid cells; actives 0.39% (n = 300,000); DAMGO-evoked Fluo4 calcium flux; hits give low values; B-score at 10 µM; Short transient receptor potential channel 4 (Mus musculus), Q9QUQ5;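 active = B-score over 3 SD under the library average, no early fluorescence shift, positive overall ratio signal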
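Material: HEK293 cells with stable TRPC4beta plus mu-opioid receptor expression; probe or stimulus: DAMGO in two steps, submaximal then maximal; technique: Fluo4 calcium fluorescence by kinetic imaging, 5 s 1 Hz baseline; measure: integrated fluorescence ratio relative to baseline, converted to per-well B score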
TRPC6 act: mouse TRPC6 channel activators, primary screen, cell-based, HEK293, membrane potential dye; Short transient receptor potential channel 6 (Mus musculus), Q61143; HEK293-TRPC6 membrane potential dye fluorescence; hits give high values; B-score at 10 µM; actives 0.13% (n = 310,000); AID 2550, 2010;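 active = B-score of the integrated fluorescence ratio above library mean plus 3 SD, and starting fluorescence ratio within library mean plus 5 SD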;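 note: higher score means more depolarization so channel activation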
TRPC6 inh: mouse TRPC6 channel inhibitors, primary screen, cell-based, HEK293, membrane potential dye; ACh-evoked depolarization; hits give low values; B-score at 10 µM; actives 1.1% (n = 310,000); AID 2553, 2010;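 active = B-score under library mean minus 3 SD, initial fluorescence not abnormally high, positive integrated signal ratio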;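 note: B-score derived from integrated fluorescence ratio over the kinetic read; more negative B-score means stronger inhibition of depolarization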
TRPC4 sel inh 2: second check of whether TRPC6 inhibitors also affect mouse TRPC4. shares compounds with TRPC6 inh. HEK293 TRPC4/MOR, membrane potential dye fluorescence; channel activated by saturating DAMGO dose. inhibition, % at 10 µM. actives 42% (n = 920). AID 2776;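 active = compounds whose fluorescence signal differed from control wells by over 3 SD, either direction, in both duplicate plates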
TRPC4 spec: mouse TRPC4 modulation by TRPC6 hits, confirmation, selectivity assay for TRPC6 inhibitor project, cell-based, HEK293 TRPC4/mu-opioid, membrane potential dye. shares compounds with TRPC6 inh. membrane potential fluorescence. activity change, negative = inhibition, % at 10 µM. actives 61% (n = 920). AID 2777, 2010;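 active = rise or fall in signal beyond 3 SD of buffer-only wells in both replicate plates, either sign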;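 note: integrated kinetic ratio of fluorescence range over baseline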
HEK293 MPD ctr 2-1: nonspecific membrane potential effects, parental HEK293, confirmation, counter-screen for TRPC6 inhibitor project, cell-based, second counter screen. shares compounds with TRPC6 inh. signal change vs control, % at 10 µM. AID 2779, 2010. parental HEK293 membrane potential dye fluorescence; maximal acetylcholine challenge after compound addition. actives 31% (n = 920);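 active = membrane potential signal moving either way by over 3 SD of the maximum-effect control, in both duplicate plates, meaning non-specific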
HEK293 MPD ctr-1: membrane potential modulation in parental HEK293, confirmation, counter-screen for TRPC6 inhibitor project, cell-based; shares compounds with TRPC6 inh; parental HEK293 membrane potential dye fluorescence; membrane potential signal change, % at 10 µM; actives 60% (n = 920); AID 2780, 2010;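 active = membrane potential signal shifting up or down by more than 3 SD of buffer-only wells, on both duplicate plates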
HEK293 MPD ctr-2: parental HEK293 membrane potential modulation, confirmation, counter-screen for TRPC6 modulator project, cell-based; shares compounds with TRPC6 inh; membrane potential dye fluorescence; membrane potential signal change, % at 10 µM; actives 51% (n = 2,400);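 active = membrane potential signal moves up or down beyond 5 SD from buffer-only wells, on both duplicate plates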
HEK293 MPD ctr 2-2: second counter-screen for TRPC6 modulators: effect in parental HEK293 cells. shares compounds with TRPC6 inh. membrane potential dye fluorescence; after compound, maximal acetylcholine stimulation. inhibition, % at 10 µM. actives 14% (n = 2,400). AID 488926;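 active = membrane potential signal drops by more than 5 SD from the mean control signal, in both duplicate plates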;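 note: plate controls were acetylcholine ECmax control wells for no effect and buffer only wells for full effect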
TRPC4 ctr mod: TRPC4 modulation by TRPC6 hit compounds, confirmation, selectivity assay for TRPC6 modulator project, cell-based, HEK293 TRPC4/mu-opioid, membrane potential dye, mouse; membrane potential fluorescence; actives 69% (n = 2,400); shares compounds with TRPC6 inh; percent change from control (negative = decrease, positive = increase), % at 10 µM;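 active = membrane potential signal moved up or down beyond 5 SD of buffer control wells, in both duplicate plates, actives on both sides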;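 note: plate controls were assay buffer wells for no effect and DAMGO maximal-effect wells for full effect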
TRPC4 ctr inh 2: second selectivity test of TRPC6 modulators against mouse TRPC4; AID 488928; HEK293 TRPC4/mu-opioid, membrane potential dye fluorescence; stimulated with maximal-effect DAMGO; actives 55% (n = 2,400); inhibition, % at 10 µM; shares compounds with TRPC6 inh;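 active = drop in membrane potential signal beyond 5 SD of the control wells in both duplicate plates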;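 note: TRPC4 counter screen for TRPC6 hits run under conditions tuned for TRPC6 not TRPC4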
TRPC6 block conf: mouse TRPC6 channel inhibitors, confirmation, HEK293 cells, membrane potential dye, duplicate; shares compounds with TRPC6 inh; ACh-evoked depolarization; inhibition, % at 10 µM; actives 43% (n = 3,300); AID 488960, 2010;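 active = fluorescence ratio falls more than 5 SD below the full-stimulation control mean, in both duplicate runs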;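 note: integrated fluorescence ratio of peak minus minimum over baseline after agonist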
TRPC6 act conf: mouse TRPC6 channel activators, confirmation, HEK293 cells, membrane potential dye, duplicate; shares compounds with TRPC6 inh; HEK293-TRPC6 membrane potential dye fluorescence, FDSS; activation, % at 10 µM; actives 11% (n = 2,800);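 active = ratio signal rise beyond 5 SD above unstimulated control wells' mean, seen in both duplicate runs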;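 note: plate controls were buffer EC0 wells for no effect and acetylcholine ECmax response for full effect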
* hit, by the source's call; i = inactive; . = no result given.

SMILES	TRPC4 agonist	TRPC4 PAM	TRPC4 block	TRPC6 act	TRPC6 inh	HEK293 MPD ctr-2	HEK293 MPD ctr 2-2	TRPC4 ctr mod	TRPC4 ctr inh 2	TRPC6 block conf	TRPC6 act conf	others
NNS(=O)(=O)c1ccc(Sc2ccccn2)c([N+](=O)[O-])c1	i	i	i	i	i	.	.	.	.	.	.
CCCn1c(SCC(=O)NC2CCCC2)nc2c1c(=O)n(C)c(=O)n2C	i	i	i	i	i	.	.	.	.	.	.
CSc1ccc(C2Nc3cccc4cccc(c34)N2)cc1	i	i	i	i	-7*	.	.	.	.	i	i	TRPC4 sel inh 2=i;TRPC4 spec=-11%*;HEK293 MPD ctr 2-1=i;HEK293 MPD ctr-1=-138%*
C/C(N)=C(/C#N)C(=O)COC(=O)c1ccccc1Cc1ccccc1	i	i	i	i	-8.3*	.	.	.	.	i	i	TRPC4 sel inh 2=i;TRPC4 spec=-11%*;HEK293 MPD ctr 2-1=i;HEK293 MPD ctr-1=i
CN(CCOc1ccc(Cl)cc1)C(=O)C1CCN(C(=O)c2ccc(Cl)cc2)CC1	i	i	i	i	i	.	.	.	.	.	.
O=C(COC(=O)c1cc(=O)[nH]c2ccccc12)NC(=O)c1ccccc1	i	i	i	i	i	.	.	.	.	.	.
CC(=O)c1ccccc1Oc1cc(NN2CCCCC2)c([N+](=O)[O-])cc1[N+](=O)[O-]	i	i	i	i	-6*	i	i	i	32%*	i	i
CCOC(=O)c1c(NC(=O)CSc2nnc(C)c(=O)[nH]2)sc(C)c1-c1ccc(C)cc1	i	i	i	14*	i	136%*	i	36%*	i	i	86%*
COc1cc(OC)cc(Oc2ccc(S(=O)(=O)N3CCCCC3)cc2[N+](=O)[O-])c1	i	i	i	i	i	.	.	.	.	.	.
O=C(Nc1cccc(S(=O)(=O)N2CCCCC2)c1)c1ccc(S(=O)(=O)C(F)F)cc1	i	i	i	i	i	.	.	.	.	.	.
Cc1ccccc1C(=O)Nc1ccc2c(C#N)c3nc4ccccc4nc3n2c1	i	i	i	i	-5.8*	i	i	-10%*	i	i	i
N=c1oc2ccc(Cl)cc2cc1C(=O)Nc1ccc(F)cc1	i	i	i	i	i	.	.	.	.	.	.
Cc1cccc(CN(C)CCc2ccccn2)c1	i	i	i	i	i	.	.	.	.	.	.
COC(=O)c1ccc(COC(=O)CNC(=O)c2cccs2)cc1	i	i	i	i	-6.2*	i	i	-8.0%*	i	i	i
CCOC(=O)N1CCC(N2Cc3cccc(C(=O)Nc4ccc(OCC)cc4)c3C2=O)CC1	i	i	i	i	i	.	.	.	.	.	.
CN1CCc2cc3c(c4c2[C@H]1[C@H](O)c1ccccc1-4)OCO3	i	i	i	i	-5.1*	i	i	-24%*	48%*	i	i
Cc1ccc(O)c(C(=O)c2cc(C#N)c(=O)n(-c3nccs3)c2)c1	i	i	i	31*	i	435%*	i	164%*	58%*	i	86%*
CC(C)CC(NS(=O)(=O)OCC(Cl)(Cl)Cl)c1ccccc1 (centres undefined)	i	i	.	i	i	.	.	.	.	.	.
Cc1ccc([N+](=O)[O-])c(OCCN2CCCCCC2)c1	i	i	i	i	i	.	.	.	.	.	.
CS(=O)(=O)c1cccc(-c2nnc(NC(=O)C3=COCCO3)o2)c1	i	i	i	i	i	.	.	.	.	.	.
CN(C)c1ccc(N2C(=NC(=O)COc3ccccc3)SC3CS(=O)(=O)CC32)cc1 (centres undefined)	i	i	i	i	i	.	.	.	.	.	.
Cc1cccc(-c2nc(NCCCN(C)C)c3ccccc3n2)c1	i	i	i	i	-7.9*	.	.	.	.	76%*	i	TRPC4 sel inh 2=50%*;TRPC4 spec=-20%*;HEK293 MPD ctr 2-1=i;HEK293 MPD ctr-1=-242%*
O=C(CC1=NCCNC(c2ccccc2)C1)c1ccccc1O (centres undefined)	i	10*	i	i	i	.	.	.	.	.	.
c1ccc(CN2CCN(C3=Nc4cccc5cccc3c45)CC2)cc1	i	i	i	i	-8.2*	-191%*	i	-50%*	72%*	68%*	i
